Data reported in ChEMBL document CHEMBL1153737, “Synthesis and antiprotozoal activity of 4-arylcoumarins” (Eur J Med Chem, 2010).

How the values were obtained:
THP-1 = test: Cytotoxicity against human THP1 cells assessed as cell viability after 72 hrs by Alamar blue assay; type: cell-based; conditions: THP-1, 72 h
Leishmania donovani [1] = test: Antileishmanial activity against Leishmania donovani MHOM/IN/80/DD8 promastigotes assessed as parasite viability after 48 hrs by Alamar blue assay; type: functional, organism-based; conditions: MHOM/IN/80/DD8, 48 h
Method in brief: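 Late log-phase promastigotes in complete RPMI (10% FCS, L-glutamine/penicillin–streptomycin) with 10% Alamar Blue and a range of compound concentrations, final DMSO <0.5%. Incubated 48 h at 27 °C. Viability read as Alamar Blue reduction by absorbance at 570 and 630 nm.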

Leishmania donovani [2] = test: Antileishmanial activity against Leishmania donovani MHOM/IN/80/DD8 amastigotes infected in human THP1 cells assessed as decrease of infected macrophages after 72 hrs by Giemsa staining; type: functional, organism-based; conditions: MHOM/IN/80/DD8, THP-1, 72 h
Method in brief: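 THP1 monocytes (10⁵ cells/ml) differentiated to adherent macrophages with phorbol myristate acetate in complete RPMI, 48 h at 37 °C, 6% CO₂. Infected with stationary-phase promastigotes at cell:parasite ratio 1/10 for 24 h, then washed four times. Compound dilutions added in duplicate chambers for 72 h at 37 °C. Cells methanol-fixed and Giemsa-stained. Amphotericin B and DMSO controls included.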

Plasmodium falciparum = test: Antiplasmodial activity against multidrug-resistant Plasmodium falciparum W2 infected human erythrocytes after 48 hrs by flow cytometry; type: functional, organism-based; conditions: W2, 48 h
[3] = Selectivity index, ratio of IC50 for human THP1 cells to IC50 for Leishmania donovani MHOM/IN/80/DD8 amastigotes; type: toxicity, cell-based, THP-1; conditions: read-out: Ratio IC50
Method in brief: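 SI Ama computed as IC50 on THP1 cells divided by IC50 on intracellular L. donovani amastigotes, with amastigote IC50 taken from three independent experiments.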

[4] = Selectivity index, ratio of IC50 for human THP1 cells to IC50 for Plasmodium falciparum W2; type: toxicity, cell-based, THP-1; conditions: read-out: Ratio IC50

SMILES	IC50 (THP-1)	IC50 (Leishmania donovani [1])	IC50 (Leishmania donovani [2])	IC50 (Plasmodium falciparum)	selectivity ratio [3]	selectivity ratio [4]
COc1cc2oc(=O)cc(-c3ccc(O)cc3)c2cc1OC	> 67 µM	> 67 µM	> 67 µM	> 67 µM	–	–
COc1ccc(-c2cc(=O)oc3cc(OC)c(OC)cc23)cc1OC	> 292 µM	> 292 µM	1.1 µM	> 117 µM	> 265	–
COc1ccc(-c2cc(=O)oc3ccccc23)cc1OC	> 176 µM	> 176 µM	26.4 µM	12 µM	> 6.7	> 14.7
COc1ccc2c(-c3ccc(OC)c(OC)c3)cc(=O)oc2c1	64 µM	25.6 µM	> 25 µM	64 µM	–	1
COc1ccc2oc(=O)cc(-c3ccc(OC)c(OC)c3)c2c1	> 160 µM	> 160 µM	5.4 µM	> 160 µM	> 29.6	–
COc1ccc(-c2cc(=O)oc3cc(OC)c(OC)c(OC)c23)cc1OC	78 µM	> 78 µM	4.3 µM	25.8 µM	18.1	3
COc1cc(-c2cc(=O)oc3cc(OC)c(OC)cc23)ccc1O	> 137 µM	94.2 µM	30.4 µM	22.5 µM	> 4.5	> 6.1
C[C@@H]1[C@H](O)[C@@H](C)/C=C/C=C/C=C/C=C/C=C/C=C/C=C/[C@H](O[C@@H]2O[C@H](C)[C@@H](O)[C@H](N)[C@@H]2O)C[C@@H]2O[C@](O)(C[C@@H](O)C[C@@H](O)[C@H](O)CC[C@@H](O)C[C@@H](O)CC(=O)O[C@H]1C)C[C@H](O)[C@H]2C(=O)O [AMPHOTERICIN B]	14 µM	–	0.1 µM	–	140	–
